{"source": "paper PMC2807935", "about": "(Naunyn-Schmiedeberg's Archives of Pharmacology, 2010)", "key": {"[1]": {"conditions": "at 200 mg; ref Brune and Hinz [2004]; Hinz et al. [2007]; cited from earlier work"}, "[2]": {"test": "Secondary clinical parameters: pain scores, analgesic consumption, side effects", "format": "in vivo, human"}, "[3]": {"conditions": "cited from earlier work"}, "COX-2": {"system": "COX-2", "conditions": "after a single dose of 120 mg; ref Dallob et al. [2003]; cited from earlier work"}, "[4]": {"test": "Pharmacokinetics of oral etoricoxib in plasma, CSF and tissue exudate", "format": "in vivo, human", "conditions": "for Tmax: t max"}, "[5]": {"conditions": "post-dose, monkeys; ref Riendeau et al. [2001]; cited from earlier work"}, "[6]": {"system": "PGE2 production in tissue", "test": "PGE2 concentrations in tissue exudate", "format": "in vivo, human", "outline": "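Patients given oral 120 mg or placebo at 7.00 am on postoperative day 1 after non-cemented hip arthroplasty. Hip drain emptied 1 h before each scheduled time (0, 1, 3, 8, 12, 24 h), then exudate collected over 60 min. Exudate centrifuged, supernatant frozen at −30°C. PGE2 measured by enzyme immunoassay (LOQ 15 pg/mL). Times are collection-interval midpoints; changes expressed versus baseline.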"}, "plasma proteins": {"system": "plasma proteins", "conditions": "ref Agrawal et al. [2003b]; cited from earlier work"}, "[7]": {"conditions": "patient R02, 50% of peak concentrations"}, "[8]": {"conditions": "patient R06, 50% of peak concentrations"}}, "note": "“And” between values parts separate entries of the source, which are not always exact repeats. Identical values can stand only once."}
{"smiles": "Cc1ccc(-c2cc(C(F)(F)F)nn2-c2ccc(S(N)(=O)=O)cc2)cc1", "note": "[celecoxib]", "values": [{"measurement": "Bioavailability", "setting": "[1]", "value": "20–60%"}]}
{"smiles": "Cc1ccc(-c2ncc(Cl)cc2-c2ccc(S(C)(=O)=O)cc2)cn1", "note": "[etoricoxib]", "values": [{"measurement": "Perioperative side effects", "setting": "[2]; 120 mg oral on postoperative day 1", "value": "no perioperative side effects related to the administration of etoricoxib"}, {"measurement": "Postoperative pain and opioid consumption versus placebo", "setting": "[2]; both groups received standard IT and parenteral pain medication, study not designed to detect differences", "value": "no meaningful differences"}, {"measurement": "Time after administration within which etoricoxib interferes with surgical pain", "setting": "[3]; patients, ref Clarke et al. [2009]", "value": "≤ 2", "unit": "h"}, {"measurement": "Time after surgery before which etoricoxib was not analgesic", "setting": "[3]; thyroid surgery, ref Smirnov et al. [2008]", "value": "≥ 6", "unit": "h"}, {"measurement": "Ex vivo whole blood IC50 of COX-2 inhibition", "setting": "COX-2", "value": "about 360 ng/mL"}, {"measurement": "CSF concentration", "setting": "[4]; 1 h later than in plasma", "value": "> 29", "unit": "ng/mL"}, {"measurement": "CSF concentration at 1 h as part of the peak CSF concentration", "setting": "[4]; 1 h post-dose", "value": 34, "unit": "%"}, {"measurement": "Etoricoxib in tissue exudate", "setting": "[4]; 2.5 h", "value": "virtually no drug detected"}, {"measurement": "Concentration in CSF as fraction of that in plasma at corresponding times", "setting": "[4]; AUC0–24h and max. concentration ratios", "value": "1/20"}, {"measurement": "Cmax", "setting": "[4]; CSF, n = 5, mean (± SD)", "value": "68.4 (30.6) ng/mL"}, {"measurement": "Time to plateau in plasma and CSF", "setting": "[4]; both compartments", "value": "about 2 h"}, {"measurement": "Plasma concentration", "setting": "[4]; during the first hour after 120 mg oral", "value": "> 360", "unit": "ng/mL"}, {"measurement": "Cmax", "setting": "[4]; human, CSF, oral, 120 mg, c max, n = 5, mean (± SD)", "value": "~70", "unit": "ng/mL"}, {"measurement": "Tmax", "setting": "[4]; human, CSF, oral, 120 mg, n = 5, median (range)", "value": 8, "unit": "h"}, {"measurement": "AUC(0-t)", "setting": "[4]; human, CSF, po, 120 mg, AUC0–24h, n = 5, 120 mg oral, mean (± SD)", "value": 955, "unit": "ng·h/mL"}, {"measurement": "Kp at 8 h", "setting": "[4]; human, CSF/plasma, oral, 120 mg, CSF/plasma conc. ratio at t max, n = 5, mean (± SD), at 8 h", "value": 0.06}, {"measurement": "Kp", "setting": "[4]; human, CSF/unbound plasma, oral, 120 mg, CSF/plasma ratio of the unbound fractions (CSF/Pu), at equilibrium (2–24 h), estimated", "value": "~0.56"}, {"measurement": "Cmax", "setting": "[4]; human, plasma, oral, 120 mg, c max, plasma, n = 5 subgroup, mean (± SD)", "value": 1440, "unit": "ng/mL"}, {"measurement": "Cmax", "setting": "[4]; human, plasma, oral, 120 mg, c max, n = 8 (all patients), mean (± SD)", "value": 1740, "unit": "ng/mL"}, {"measurement": "Tmax", "setting": "[4]; human, plasma, oral, 120 mg, plasma, n = 5 subgroup, median (range)", "value": 4, "unit": "h"}, {"measurement": "Tmax", "setting": "[4]; human, plasma, oral, 120 mg, n = 8 (all patients), median (range)", "value": 3, "unit": "h"}, {"measurement": "Individual CSF lag times with respect to (50%) peak plasma concentration", "setting": "[4]; in all but one case", "value": "≤ 2", "unit": "h"}, {"measurement": "Time to meaningful (COX-2 inhibitory) CSF concentrations", "setting": "[4]; in nearly all patients", "value": "≤ 2", "unit": "h"}, {"measurement": "Max. CSF/plasma conc. ratio", "setting": "[4]; individual maximal concentration ratios, between 3 and 12 h, mean ± SD, n = 5", "value": "7.3 (2.1) %"}, {"measurement": "Time of peak CSF concentration", "setting": "[4]; mean concentration-time curve, CSF", "value": 8, "unit": "h"}, {"measurement": "Lag time plasma vs. CSF", "setting": "[4]; mean of patients", "value": 2, "unit": "h"}, {"measurement": "Lag time plasma vs. tissue exudate", "setting": "[4]; mean of patients", "value": 3.8, "unit": "h"}, {"measurement": "Lag time plasma vs. tissue exudate", "setting": "[4]; median of patients, without correction for the delay of sampling", "value": 4, "unit": "h"}, {"measurement": "CSF/plasma ratio AUC0–24h", "setting": "[4]; n = 5, mean (range) of individual ratios", "value": "4.4% and 4.4 (2–7) %"}, {"measurement": "CSF/plasma conc. ratio at t max", "setting": "[4]; n = 5, mean (± SD), at 8 h", "value": "6.3 (2.0) %"}, {"measurement": "t max for CSF/plasma conc. ratio", "setting": "[4]; n = 5, median (range)", "value": "8 (3–12) h"}, {"measurement": "Lag time plasma vs. CSF", "setting": "[4]; patient R01, 50% of peak concentrations", "value": 1, "unit": "h"}, {"measurement": "Lag time plasma vs. tissue exudate", "setting": "[4]; patient R01, with respect to 50% of peak concentrations", "value": 4, "unit": "h"}, {"measurement": "Lag time plasma vs. CSF", "setting": "[4]; [7]", "value": 2, "unit": "h"}, {"measurement": "Lag time plasma vs. tissue exudate", "setting": "[4]; [7]", "value": 4, "unit": "h"}, {"measurement": "Lag time plasma vs. CSF", "setting": "[4]; patient R05, in brackets: invalid data due to missing values", "value": "(2) h"}, {"measurement": "Lag time plasma vs. CSF", "setting": "[4]; [8]", "value": 0, "unit": "h"}, {"measurement": "Lag time plasma vs. tissue exudate", "setting": "[4]; [8]", "value": 1.5, "unit": "h"}, {"measurement": "Lag time plasma vs. tissue exudate", "setting": "[4]; patient R07, 50% of peak concentrations", "value": 6.5, "unit": "h"}, {"measurement": "Lag time plasma vs. CSF", "setting": "[4]; patient R07, in brackets: invalid data due to missing values", "value": "(3) h"}, {"measurement": "Lag time plasma vs. CSF", "setting": "[4]; patient R09, 50% of peak concentrations", "value": 7, "unit": "h"}, {"measurement": "CSF peak concentration", "setting": "[4]; patient R09, 8 h post-medication", "value": 108, "unit": "ng/mL"}, {"measurement": "Median CSF lag time with respect to 50% of the peak concentration in plasma", "setting": "[4]; patient R09 not included", "value": 0.5, "unit": "h"}, {"measurement": "Range of CSF lag time with respect to 50% of the peak concentration in plasma", "setting": "[4]; patient R09 not included", "value": "0 to 2", "unit": "h"}, {"measurement": "Lag time plasma vs. tissue exudate", "setting": "[4]; patient R10, 50% of peak concentrations", "value": 3, "unit": "h"}, {"measurement": "Lag time plasma vs. CSF", "setting": "[4]; patient R10, in brackets: invalid data due to missing values", "value": "(0) h"}, {"measurement": "Lag time plasma vs. CSF", "setting": "[4]; patient R12, 50% of peak concentrations", "value": 0, "unit": "h"}, {"measurement": "Onset of antipyretic action", "setting": "[5]", "value": "about 2 h"}, {"measurement": "PGE2 concentration in tissue exudate, overall for all values (PGE2 Hip, n = 88)", "setting": "[6]; 120 mg etoricoxib oral, day 1 post-surgery, n = 8, mean (SD)", "value": "11.9 (10.2) ng/mL"}, {"measurement": "PGE2 concentration in tissue exudate", "setting": "[6]; 0.5 h after 120 mg oral, midpoint of collection interval, mean (SD)", "value": "18.1 (8.8) ng/mL"}, {"measurement": "PGE2 concentration in tissue exudate", "setting": "[6]; 1.5 h after 120 mg oral, mean (SD)", "value": "24.4 (10.5) ng/mL"}, {"measurement": "PGE2 concentration in tissue exudate", "setting": "[6]; 2.5 h after 120 mg oral, mean (SD)", "value": "20.9 (16.1) ng/mL"}, {"measurement": "PGE2 concentration in tissue exudate", "setting": "[6]; 5.0 h after 120 mg oral, mean (SD)", "value": "16.9 (13.6) ng/mL"}, {"measurement": "PGE2 concentration in tissue exudate", "setting": "[6]; 7.5 h after 120 mg oral, mean (SD)", "value": "12.1 (9.3) ng/mL"}, {"measurement": "PGE2 concentration in tissue exudate", "setting": "[6]; 9.5 h after 120 mg oral, mean (SD)", "value": "7.9 (6.0) ng/mL"}, {"measurement": "PGE2 concentration in tissue exudate", "setting": "[6]; 11.5 h after 120 mg oral, mean (SD)", "value": "6.4 (5.1) ng/mL"}, {"measurement": "PGE2 concentration in tissue exudate", "setting": "[6]; 17.5 h after 120 mg oral, mean (SD)", "value": "6.2 (6.2) ng/mL"}, {"measurement": "PGE2 concentration in tissue exudate", "setting": "[6]; 23.5 h after 120 mg oral, mean (SD)", "value": "2.3 (0.7) ng/mL"}, {"measurement": "Duration of the significant PGE2 difference to placebo", "setting": "[6]; till the end of the observation period", "value": 18, "unit": "h"}, {"measurement": "PGE2 concentration in tissue exudate", "setting": "[6]; time point Pre (baseline), n = 8, mean (SD)", "value": "7.7 (5.4) ng/mL"}, {"measurement": "Time after medication at which the PGE2 difference to placebo became significant", "setting": "[6]; tissue exudate samples, material produced about 2 h after medication", "value": 5, "unit": "h"}, {"measurement": "Bound to plasma proteins", "setting": "plasma proteins", "value": 92, "unit": "%"}]}
